Compound activity: PubChem BioAssay, NMMLSC
RGS7-Gao: human RGS7-Galphao interaction regulation | Multiplexed bead flow cytometry, RGS7-Galphao binding; actives lie on both sides | binding response (% of control), % at 10 µM | hit rate 0.35% among 220,000 | AID 1439; in the data active means binding response below about 49% or above about 150%; inconclusive means no clear call, values can overlap the other calls; inactive means in between;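 further: fluorescent Galphao held in activated GDP-AlF4 state binding bead-coupled RGS7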
Target sequence (P09471 whole entry, looked up): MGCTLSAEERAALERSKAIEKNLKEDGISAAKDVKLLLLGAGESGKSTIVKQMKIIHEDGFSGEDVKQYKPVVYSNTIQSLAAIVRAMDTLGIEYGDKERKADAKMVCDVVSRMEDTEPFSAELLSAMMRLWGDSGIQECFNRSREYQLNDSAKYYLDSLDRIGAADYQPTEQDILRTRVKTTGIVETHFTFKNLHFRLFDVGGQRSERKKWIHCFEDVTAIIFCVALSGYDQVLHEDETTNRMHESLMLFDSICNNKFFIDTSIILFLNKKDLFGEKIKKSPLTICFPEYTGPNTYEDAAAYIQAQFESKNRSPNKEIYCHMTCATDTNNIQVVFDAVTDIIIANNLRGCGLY
RGS16-Gao HTS: modulates binding between human RGS16 and Galphao. O15492+P09471. binding response (% of control), % at 10 µM. bead-based flow cytometry RGS16-Galphao binding, fluorescence; actives lie on both sides. AID 1441. hit rate 0.38% among 220,000;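 further: Galphao activated by GDP with aluminum fluoride before binding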
RGS4-Gao reg: modulates binding of RGS4 to human Galphao; P09471; Multiplexed bead flow cytometry; actives lie on both sides; binding response (% of control), % at 10 µM; hit rate 0.33% among 220,000; in the data active means binding response below about 49% or above about 150%; inactive means in between;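 further: fluorescent Galphao activated with aluminum fluoride binding bead-coupled RGS4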
RGS8-Gao: modulates binding of RGS8 to human Galphao. multiplexed bead flow cytometry; actives lie on both sides. P09471. response (percent of control binding), % at 10 µM. hit rate 0.34% among 220,000; in the data active means response below about 60% or above about 140%; inactive means in between;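 further: Galphao activated as the GDP aluminium fluoride complex binding bead-coupled RGS8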
ABCB1 block: human ABCB1 inhibition, ABCG2 as counter-screen; P08183; CCRF-Adr cells, JC-1 efflux, flow cytometry; inhibition, % at 6.6 µM; hit rate 0.067% among 190,000; AID 1326; in the data active means inhibition above about 40%;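 further: higher value means more JC-1 retained so stronger ABCB1 efflux block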
ABCG2 block: blocks JC-1 efflux by human ABCG2 transporter | hit rate 0.1% among 190,000 | AID 1325 | IgMXP3 cells, flow cytometry | inhibition, % at 6.6 µM;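 active means inhibition above 80%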
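Test system: IgMXP3 cells (ABCG2) mixed with DDAO far-red-labelled CCRF-Adr cells (ABCB1). Reagent: JC-1 transporter substrate. Compound dosing: single test compound dose, 6.6 µM final. Times: 10 min compound exposure, 25 °C. Detection: flow cytometry of retained JC-1 fluorescence. Read-out basis: efflux inhibition in percent versus controls. Controls: nicardipine and DMSO wells.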
RGS4-Gao HTS: RGS4-Galphao interaction regulator (human) | hit rate 99% among 1,600 | multiplexed bead flow cytometry, RGS–Galpha-o binding | RGS4–Galpha-o binding response, % at 10 µM | shares compounds with RGS16-Gao HTS | AID 1504;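 further: fluorescently labeled Galpha-o bound to GDP with aluminium fluoride binding biotinylated RGS beads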
Target sequence (P09471 whole entry, looked up): as above
Target sequence (P49798 whole entry, looked up): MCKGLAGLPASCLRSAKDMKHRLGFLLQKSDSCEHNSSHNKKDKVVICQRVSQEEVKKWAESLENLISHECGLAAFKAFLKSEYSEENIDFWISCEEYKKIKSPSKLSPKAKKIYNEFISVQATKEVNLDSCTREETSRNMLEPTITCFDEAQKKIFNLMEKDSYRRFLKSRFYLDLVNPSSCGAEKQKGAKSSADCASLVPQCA
Biotin-avidin: counter-screen: compounds disrupting biotin binding to avidin beads; streptavidin beads, fluorescein-biotin binding, flow cytometry; 1,700 tested, under 10 active; inhibition, % at 10 µM; shares compounds with RGS16-Gao HTS;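 active means inhibition above 50%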;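 further: median green fluorescence of gated singlet beads compared with DMSO control wells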
RGS8-Gao confirm: confirmation of regulators of human RGS8-Galphao interaction. shares compounds with RGS16-Gao HTS. bead-based flow cytometry RGS8-Galphao binding, fluorescence; actives lie on both sides. binding response (% of control), % at 10 µM. hit rate 3% among 1,700; in the data active means binding response below about 72% or above about 130%; inactive means in between;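 further: Galphao activated as GDP AlF4 complex before binding bead RGS8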
RGS7-Gao single: confirmation of regulators of human RGS7-Galphao interaction | shares compounds with RGS16-Gao HTS | bead-based flow cytometry RGS7-Galphao binding; actives lie on both sides | response (percent of control binding), % at 10 µM | hit rate 7.8% among 1,700; in the data active means response below about 75% or above about 130%; inactive means in between;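 further: fluorescent Galphao activated with GDP and aluminum fluoride binding bead-coupled RGS7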
RGS16-Gao single: confirmation of regulators of human RGS16-Galphao interaction; hit rate 4% among 1,700; shares compounds with RGS16-Gao HTS; AID 1838; response (% of control binding), % at 10 µM; bead-based flow cytometry, RGS16-Galphao binding; actives lie on both sides; in the data active means response below about 74% or above about 130%; inactive means in between;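 further: Galphao activated as the GDP aluminium fluoride complex binding bead-coupled RGS16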
RGS4-Gao single: confirmation of regulators of human RGS4-Galphao interaction; shares compounds with RGS16-Gao HTS; RGS4-Galphao binding, multiplexed bead flow cytometry; actives lie on both sides; binding response (% of control), % at 10 µM; hit rate 4% among 1,700; in the data active means binding response below about 74% or above about 130%; inactive means in between
RGS19-Gao single: confirmation of regulators of human RGS19-Galphao interaction | response (percent of control binding), % at 10 µM | hit rate 5% among 1,700 | shares compounds with RGS16-Gao HTS | AID 1841 | bead-based flow cytometry RGS19-Galphao binding; actives lie on both sides; in the data active means response below about 50% or above about 160%; inactive means in between
Large screens that a line does not name were inactive (follow-up assays come after a bar, where shown); [ ] = another dose, or the depositor's remark. The list is not random: actives were taken first. Their share in the collection is about 0.83%. Unless noted, how the calls were made is not given here.

COCCNC(=O)/C(C#N)=C/c1ccc(-c2ccc(S(=O)(=O)N3CCOCC3)cc2)o1	RGS16-Gao HTS -1.2 | RGS4-Gao HTS 79.2 | Biotin-avidin inactive | RGS8-Gao confirm inactive | RGS7-Gao single inactive | RGS16-Gao single inactive | RGS4-Gao single inactive | RGS19-Gao single inactive
CN(CC(=O)N1CCN(c2cccc(Cl)c2)CC1)S(=O)(=O)c1cccs1	RGS16-Gao HTS 178[activator], RGS4-Gao reg 177[activator] | Biotin-avidin inactive | RGS8-Gao confirm inactive | RGS7-Gao single inactive | RGS16-Gao single inactive | RGS4-Gao single inactive | RGS19-Gao single inactive
CCCCc1cc(=O)oc2cc(C)c(CN3CCCC3)c(O)c12	RGS7-Gao 160.1[activator], RGS16-Gao HTS 175.1[activator] | RGS4-Gao HTS 139.1 | Biotin-avidin inactive | RGS8-Gao confirm inactive | RGS7-Gao single inactive | RGS16-Gao single inactive | RGS4-Gao single inactive | RGS19-Gao single inactive
CCOC(=O)CNc1cccc(C(F)(F)F)c1	none
O=C(Nc1ccc(C(=O)O)cc1)Nc1cccc([N+](=O)[O-])c1	RGS8-Gao 150[activator] | RGS4-Gao HTS 122 | Biotin-avidin inactive | RGS8-Gao confirm inactive | RGS7-Gao single inactive | RGS16-Gao single inactive | RGS4-Gao single inactive | RGS19-Gao single inactive
Cn1ncc([N+](=O)[O-])c1C(=O)Nc1ccc(-c2nc3ccccc3[nH]2)cc1	none (no result: RGS7-Gao, RGS16-Gao HTS, RGS4-Gao reg, RGS8-Gao) | Biotin-avidin inactive | RGS8-Gao confirm inactive | RGS7-Gao single inactive | RGS16-Gao single inactive | RGS4-Gao single inactive | RGS19-Gao single inactive
CCN(CC)S(=O)(=O)c1cccc(NC(=O)COC(=O)/C=C/c2cccs2)c1	RGS7-Gao inconclusive (no result: ABCB1 block, ABCG2 block)
CCCNC1CCS(=O)(=O)C1 (stereo not given)	none
Cc1ccc(NC(=O)CSc2nc3ccccc3c(=O)n2CCCN2CCCCC2)cc1Cl	RGS8-Gao 149[activator] | RGS4-Gao HTS 115 | Biotin-avidin inactive | RGS8-Gao confirm inactive | RGS7-Gao single 61 | RGS16-Gao single inactive | RGS4-Gao single 71 | RGS19-Gao single inactive
CCN1CCN(S(=O)(=O)c2ccc3c(c2)OCCO3)CC1	none
COc1ccc(-c2ocnc2C(=O)Nc2ccccc2N2CCCCC2)cc1	RGS7-Gao 230[activator] | RGS4-Gao HTS 128
CS(=O)(=O)N(CCc1ccccc1)CC(=O)NCc1ccc2c(c1)OCO2	RGS7-Gao 13, RGS16-Gao HTS 3.7, RGS4-Gao reg 11, RGS8-Gao 14 | Biotin-avidin inactive | RGS8-Gao confirm inactive | RGS7-Gao single inactive | RGS16-Gao single inactive | RGS4-Gao single inactive | RGS19-Gao single inactive
COc1cccc(N2CCN(CC(=O)NCc3cccs3)CC2)c1	none (no result: RGS7-Gao, RGS16-Gao HTS, RGS4-Gao reg, RGS8-Gao) | Biotin-avidin inactive | RGS8-Gao confirm inactive | RGS7-Gao single inactive | RGS16-Gao single inactive | RGS4-Gao single inactive | RGS19-Gao single inactive
COCC1CCCCN1Cc1cn(-c2ccccc2)nc1-c1ccc2c(c1)OCO2 (stereo not given)	RGS7-Gao 182[activator] | RGS4-Gao HTS 116 | Biotin-avidin inactive | RGS8-Gao confirm inactive | RGS7-Gao single inactive | RGS16-Gao single inactive | RGS4-Gao single inactive | RGS19-Gao single inactive
CCn1c(SCc2cccc(C)c2)nnc1-c1ccc(C)cc1	none
CN(C)c1ccc(C(=O)OCC(=O)NC2CCCCC2)cc1	none
N#CC1=C(Nc2ccccc2)SC=C(c2ccc(Br)cc2)N=C1N1CCOCC1	none
O=C(C[n+]1ccc(-c2nnc3n2CCC3)cc1)c1ccc(Cl)c(Cl)c1	none (no result: RGS7-Gao) | Biotin-avidin inactive | RGS8-Gao confirm inactive | RGS7-Gao single inactive | RGS16-Gao single inactive | RGS4-Gao single inactive | RGS19-Gao single inactive
Cc1cc(NC(=O)CN2CC(C)OC(C)C2)n(-c2nc3ccccc3s2)n1 (stereo not given)	none
O=C(NCc1ccc2c(c1)OCO2)NC12CC3CC(CC(C3)C1)C2	RGS8-Gao 149[activator] | RGS4-Gao HTS 136 | Biotin-avidin inactive | RGS8-Gao confirm inactive | RGS7-Gao single inactive | RGS16-Gao single inactive | RGS4-Gao single inactive | RGS19-Gao single 223[activator]
CCC(C(=O)Nc1ccccc1-c1ccccc1)c1ccccc1 (stereo not given)	none
CCOC(=O)C1=C(O)/C(=C/c2ccc(OCC(=O)O)c(OCC)c2)SC1=Nc1ccccc1	none
CSCCC(NC(=O)c1cccc([N+](=O)[O-])c1)C(=O)O (stereo not given)	RGS16-Gao HTS 187[activator] | RGS4-Gao HTS 106 | Biotin-avidin inactive | RGS8-Gao confirm inactive | RGS7-Gao single inactive | RGS16-Gao single inactive | RGS4-Gao single inactive | RGS19-Gao single inactive
O=C(COC(=O)c1ccco1)NCc1ccc2c(c1)OCO2	RGS7-Gao inconclusive, RGS4-Gao reg 34, RGS8-Gao 41 (no result: ABCB1 block, ABCG2 block) | Biotin-avidin inactive | RGS8-Gao confirm inactive | RGS7-Gao single inactive | RGS16-Gao single inactive | RGS4-Gao single inactive | RGS19-Gao single inactive
Cc1ccc(NC(=O)CN2C(=O)N/C(=C/c3cc(C)n(-c4ccc(C(=O)O)cc4)c3C)C2=O)cc1	none
O=C(CN1CCN(Cc2ccccc2F)C1=O)NCCc1ccc(Cl)cc1	RGS7-Gao 159[activator] | RGS4-Gao HTS 107 | Biotin-avidin inactive | RGS8-Gao confirm inactive | RGS7-Gao single inactive | RGS16-Gao single inactive | RGS4-Gao single inactive | RGS19-Gao single inactive
CCOc1c(O)ccc(C2NC(=O)NC(C)=C2C(=O)OC)c1[N+](=O)[O-] (stereo not given)	none
CCOc1ccc(NS(=O)(=O)c2ccc3ncsc3c2)cc1	RGS7-Gao 152[activator] | RGS4-Gao HTS 146 | Biotin-avidin inactive | RGS8-Gao confirm inactive | RGS7-Gao single inactive | RGS16-Gao single inactive | RGS4-Gao single inactive | RGS19-Gao single inactive
CCCc1nn2c(=O)c(C(c3cccc(Cl)c3)c3c(O)nc4sc(CCC)nn4c3=O)c(O)nc2s1	none
CCCC(=O)NC(=S)Nc1cccc(C(C)=O)c1	RGS8-Gao 145[activator] | RGS4-Gao HTS 114 | Biotin-avidin inactive | RGS8-Gao confirm inactive | RGS7-Gao single inactive | RGS16-Gao single inactive | RGS4-Gao single inactive | RGS19-Gao single inactive
